Experiments:
[1] = target: Sodium-dependent serotonin transporter (Rattus norvegicus) (UniProt P31652); assay: Inhibition of [3H]citalopram binding at rat serotonin transporter; 10 uM
Procedure, shortened: (§1)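 Contract-lab radioligand displacement, percent inhibition at 10 μM test compound; 5HTT used [³H]citalopram at 0.7 nM final, NET used [³H]desmethylimipramine at 3.0 nM final.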

[2] = target: T1, Sodium-dependent dopamine transporter (Rattus norvegicus, UniProt P23977); assay: Inhibition of [3H]dopamine uptake in rat caudate putamen.; format: functional, tissue-based
[3] = target: Norepinephrine transporter (Rattus norvegicus) (UniProt Q9WTR4); assay: Inhibition of [3H]desmethylimipramine binding at rat norepinephrine transporter; 10 uM; procedure, shortened: as §1
[4] = target: T2, Muscarinic acetylcholine receptor M1 (Rattus norvegicus, UniProt P08482); assay: Affinity for rat M1 acetylcholine receptor using [3H]pirenzepine displacement.
T2 sequence (P08482 whole entry): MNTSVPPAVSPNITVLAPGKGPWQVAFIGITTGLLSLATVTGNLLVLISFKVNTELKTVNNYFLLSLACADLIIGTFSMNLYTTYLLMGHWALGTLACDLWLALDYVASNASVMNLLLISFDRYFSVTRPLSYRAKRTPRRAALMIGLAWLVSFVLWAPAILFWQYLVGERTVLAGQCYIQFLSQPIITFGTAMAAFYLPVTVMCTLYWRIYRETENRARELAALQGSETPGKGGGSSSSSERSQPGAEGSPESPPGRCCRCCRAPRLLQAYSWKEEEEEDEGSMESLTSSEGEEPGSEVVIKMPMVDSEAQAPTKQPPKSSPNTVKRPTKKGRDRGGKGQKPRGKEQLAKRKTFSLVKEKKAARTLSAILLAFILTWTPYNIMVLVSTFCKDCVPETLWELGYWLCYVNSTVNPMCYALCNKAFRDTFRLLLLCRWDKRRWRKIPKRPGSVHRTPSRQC

[5] = target: T1, Sodium-dependent dopamine transporter; assay: Affinity for rat dopamine transporter using [3H]WIN-35428 displacement.
Procedure, shortened: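 Rat caudate putamen (male Sprague–Dawley, 200–250 g) homogenised in ice-cold modified Krebs-HEPES, pH 7.4, washed and used fresh (0.5% w/v). Filtration, scintillation counting. Ki from nonlinear least-squares fitting of three independent experiments, F test model selection.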

[6] = target: T3, Muscarinic acetylcholine receptor M2 (Rattus norvegicus, UniProt P10980); assay: Affinity for rat M2 acetylcholine receptor using [3H]-AF DX 384 displacement.
T3 sequence (P10980 whole entry): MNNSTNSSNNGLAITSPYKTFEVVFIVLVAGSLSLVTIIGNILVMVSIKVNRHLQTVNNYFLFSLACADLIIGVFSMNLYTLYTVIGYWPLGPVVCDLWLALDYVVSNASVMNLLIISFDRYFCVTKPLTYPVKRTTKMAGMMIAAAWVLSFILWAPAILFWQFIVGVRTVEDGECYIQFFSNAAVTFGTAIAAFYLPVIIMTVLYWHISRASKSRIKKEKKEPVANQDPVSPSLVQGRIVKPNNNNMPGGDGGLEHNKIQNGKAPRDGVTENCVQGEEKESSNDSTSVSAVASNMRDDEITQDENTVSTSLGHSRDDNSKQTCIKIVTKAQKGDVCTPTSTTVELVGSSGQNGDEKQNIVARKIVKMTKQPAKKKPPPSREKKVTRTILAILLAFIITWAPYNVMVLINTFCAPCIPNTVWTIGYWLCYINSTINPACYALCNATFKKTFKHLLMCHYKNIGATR

Sequence of Norepinephrine transporter (Rattus norvegicus) (Q9WTR4 as listed by the source): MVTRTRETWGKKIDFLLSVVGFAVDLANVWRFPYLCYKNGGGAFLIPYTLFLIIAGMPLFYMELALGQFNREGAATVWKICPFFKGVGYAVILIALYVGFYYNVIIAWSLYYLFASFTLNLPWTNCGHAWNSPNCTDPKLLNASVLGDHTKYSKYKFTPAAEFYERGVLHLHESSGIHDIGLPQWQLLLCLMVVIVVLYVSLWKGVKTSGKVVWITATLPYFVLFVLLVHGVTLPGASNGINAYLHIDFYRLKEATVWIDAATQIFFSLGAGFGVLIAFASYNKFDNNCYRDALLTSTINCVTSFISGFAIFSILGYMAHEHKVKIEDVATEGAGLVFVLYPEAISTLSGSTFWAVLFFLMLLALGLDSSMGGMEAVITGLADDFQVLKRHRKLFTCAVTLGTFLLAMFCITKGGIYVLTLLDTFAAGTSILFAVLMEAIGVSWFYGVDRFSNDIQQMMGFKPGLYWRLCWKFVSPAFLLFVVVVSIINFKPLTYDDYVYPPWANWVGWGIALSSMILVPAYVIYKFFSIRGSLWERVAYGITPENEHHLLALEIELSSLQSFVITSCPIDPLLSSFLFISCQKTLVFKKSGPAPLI
Sequence of Sodium-dependent serotonin transporter (Rattus norvegicus) (P31652 whole entry): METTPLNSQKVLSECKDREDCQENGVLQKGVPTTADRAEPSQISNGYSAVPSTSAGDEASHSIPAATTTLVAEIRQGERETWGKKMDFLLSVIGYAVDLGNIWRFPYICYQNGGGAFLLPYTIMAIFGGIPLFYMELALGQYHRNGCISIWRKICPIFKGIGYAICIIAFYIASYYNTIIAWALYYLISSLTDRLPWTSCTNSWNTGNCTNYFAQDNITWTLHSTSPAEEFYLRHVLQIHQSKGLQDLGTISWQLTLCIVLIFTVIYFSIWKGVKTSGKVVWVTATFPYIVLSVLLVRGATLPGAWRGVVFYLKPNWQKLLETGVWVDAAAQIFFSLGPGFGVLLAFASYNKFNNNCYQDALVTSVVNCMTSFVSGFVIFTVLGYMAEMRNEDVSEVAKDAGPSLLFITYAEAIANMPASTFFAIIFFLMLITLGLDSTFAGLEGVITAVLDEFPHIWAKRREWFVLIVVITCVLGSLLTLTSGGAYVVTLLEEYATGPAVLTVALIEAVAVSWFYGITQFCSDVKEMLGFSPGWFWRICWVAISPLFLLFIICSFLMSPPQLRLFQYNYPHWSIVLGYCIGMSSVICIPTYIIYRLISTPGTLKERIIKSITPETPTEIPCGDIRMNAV
T1 sequence (P23977 whole entry): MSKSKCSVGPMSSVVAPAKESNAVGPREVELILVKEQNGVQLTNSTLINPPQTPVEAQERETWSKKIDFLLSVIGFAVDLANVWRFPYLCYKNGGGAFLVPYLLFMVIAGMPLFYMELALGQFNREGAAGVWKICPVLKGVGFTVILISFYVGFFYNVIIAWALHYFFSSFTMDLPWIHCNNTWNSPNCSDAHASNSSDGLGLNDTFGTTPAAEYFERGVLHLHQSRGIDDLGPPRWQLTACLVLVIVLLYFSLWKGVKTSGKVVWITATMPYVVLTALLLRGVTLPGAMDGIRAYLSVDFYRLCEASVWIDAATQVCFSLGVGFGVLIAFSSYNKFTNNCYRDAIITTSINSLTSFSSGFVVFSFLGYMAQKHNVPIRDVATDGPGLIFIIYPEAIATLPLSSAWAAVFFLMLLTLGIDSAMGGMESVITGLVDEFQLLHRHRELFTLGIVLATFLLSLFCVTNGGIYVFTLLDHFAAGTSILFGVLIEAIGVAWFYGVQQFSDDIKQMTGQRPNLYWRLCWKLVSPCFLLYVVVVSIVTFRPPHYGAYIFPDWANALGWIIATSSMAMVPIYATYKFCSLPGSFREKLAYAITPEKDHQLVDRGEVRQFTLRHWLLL

Row | Compound | inhibition [1] | IC50 [2] | inhibition [3] | Ki [4] | Ki [5] | Ki [6]
1 | CN1[C@@H]2CC[C@H]1C[C@@H](OC(c1ccccc1)c1ccc(C(F)(F)F)cc1)C2 (stereo partly drawn) | 49.1% | 2.15 µM | 34.6% |  |  | 
2 | CN1[C@@H]2CC[C@H]1C[C@@H](OC(c1ccc(F)cc1)c1ccc(Cl)c(Cl)c1)C2 (stereo partly drawn) | 80.3% | 0.024 µM | > 57.8% |  |  | 
3 | Cc1ccc(C(O[C@H]2C[C@H]3CC[C@@H](C2)N3C)c2ccc(C)cc2)cc1 | 35.5% | 2.54 µM | 35.1% |  |  | 
4 | CN1[C@@H]2CC[C@H]1C[C@@H](OC(c1ccccc1)c1ccc([N+](=O)[O-])cc1)C2 (stereo partly drawn) | 54% | 0.219 µM | 29% |  |  | 
5 | CN1C2CCC1CC(OC(c1ccc(F)cc1)c1ccc(F)cc1)C2 (stereo not drawn) | 62% |  | 30% |  |  | 
6 | CN1[C@@H]2CC[C@H]1C[C@@H](OC(c1ccccc1)c1ccc(O)cc1)C2 (stereo partly drawn) | 23.3% | 0.677 µM | 27.3% |  |  | 
7 | CN1[C@@H]2CC[C@H]1C[C@@H](OC(c1ccccc1)c1ccc(F)cc1)C2 (stereo partly drawn) | 35.2% |  | 37.9% |  |  | 
8 | CN1C2CCC1CC(OC(c1ccccc1)c1ccc(Cl)cc1)C2 (stereo in doubt; 7a) [listing 1 of 2 here] | 34% |  | 32% |  |  | 
9 | CN1[C@@H]2CC[C@H]1C[C@@H](OC(c1ccccc1)c1ccc(Br)cc1)C2 (stereo partly drawn) | 39% | 0.029 µM | 37% |  |  | 
10 | Cc1ccc(C(O[C@H]2C[C@H]3CC[C@@H](C2)N3C)c2ccccc2)cc1 (stereo partly drawn) | 35.4% | 0.512 µM | 31.8% |  |  | 
11 | CN1[C@@H]2CC[C@H]1C[C@@H](OC(c1ccc(Br)cc1)c1ccc(Br)cc1)C2 | 41% | 0.034 µM | 41.1% | 0.0708 µM |  | 
12 | CCc1ccc(C(O[C@H]2C[C@H]3CC[C@@H](C2)N3C)c2ccccc2)cc1 (stereo partly drawn) | 42.7% | 0.984 µM | 32.7% |  |  | 
13 | COc1ccc(C(O[C@H]2C[C@H]3CC[C@@H](C2)N3C)c2ccc(OC)cc2)cc1 | 31% | 2.88 µM | 34% |  | 2 µM | 
14 | CN1C2CCC1CC(OC(c1ccccc1)c1ccc(Cl)cc1)C2 (stereo in doubt; 10) [listing 1 of 2 here] | 37.2% |  | 27.9% |  |  | 
15 | CN1[C@@H]2CC[C@H]1C[C@@H](OC(c1ccccc1)c1ccc(C(C)(C)C)cc1)C2 (stereo partly drawn) | 24.7% | 4.46 µM | 37.6% |  |  | 
16 | CN1[C@@H]2CC[C@H]1C[C@@H](OC(c1ccc(Cl)cc1)c1ccc(Cl)cc1)C2 | 54% |  | > 43% |  |  | 
17 | CN1C2CCC1CC(OC(c1ccccc1)c1ccc(Cl)cc1)C2 (stereo in doubt; 10) [listing 2 of 2 here] |  | 3.52 µM |  | 0.0041 µM |  | 0.0874 µM
18 | CN1[C@@H]2CC[C@H]1C[C@@H](OC(c1ccccc1)c1ccc(C#N)cc1)C2 (stereo partly drawn) | 40% | 0.222 µM | 16% |  |  | 
19 | CN1C2CCC1CC(OC(c1ccccc1)c1ccc(Cl)cc1)C2 (stereo in doubt; 7a) [listing 2 of 2 here] |  | 0.115 µM |  | 0.0036 µM | 0.03 µM | 0.0366 µM
20 | COc1ccc(C(O[C@H]2C[C@H]3CC[C@@H](C2)N3C)c2ccccc2)cc1 (stereo partly drawn) | 30.5% | 0.468 µM | 30.9% |  | 0.0784 µM | 
21 | CN1[C@@H]2CC[C@H]1C[C@@H](OC(c1ccccc1)c1ccc(Cl)c(Cl)c1)C2 (stereo partly drawn) | 66.2% | 0.047 µM | 56.5% |  | 0.0211 µM | 
